Source: ChEMBL document CHEMBL1127736, “Isozyme-specific glutathione-S-transferase inhibitors: design and synthesis” (J Med Chem, 1994)
Numbered stars: 1 amine (or outer) side, 2 acyl side, 3 side chain; on linkers, the order of the positions; unused ones are H or OH. Square brackets hold non-standard residues; d marks the D form. Peptide text beside a SMILES is read from it. * marks the point of attachment. γGlu = O=C(O)[CH](CCC(=O)[*:2])N[*:1]; Phg = N[CH](C(=O)O)c1ccccc1; Bn = c1ccc(C*)cc1

Legend:
[1] = molecular target: Glutathione S-transferase P (Homo sapiens, UniProt P09211); experiment: Inhibitory activity was measured on recombinant human Glutathione S-transferase P
Method in brief: (§1)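 Enzyme inhibition was measured in the reaction of recombinant human GST isozymes (four isozymes tested) with glutathione and 1-chloro-2,4-dinitrobenzene (CDNB) as the electrophilic substrate. Ki values were determined by a previously published method. The error in each measurement is stated as ±30%.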

[2] = molecular target: T1, Glutathione S-transferase Mu 1 (Homo sapiens, UniProt P09488); experiment: Inhibitory activity was measured on recombinant human Glutathione S-transferase Mu 1; method in brief: as §1
T1 sequence (P09488 whole entry): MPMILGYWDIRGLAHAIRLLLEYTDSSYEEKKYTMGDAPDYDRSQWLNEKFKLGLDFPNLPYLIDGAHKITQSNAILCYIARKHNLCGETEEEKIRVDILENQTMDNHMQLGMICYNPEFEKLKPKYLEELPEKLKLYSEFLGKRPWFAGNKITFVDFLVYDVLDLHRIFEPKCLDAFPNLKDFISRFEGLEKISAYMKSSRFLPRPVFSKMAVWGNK

[3] = molecular target: T2, Glutathione S-transferase Mu 2 (Homo sapiens, UniProt P28161); experiment: Inhibitory activity was measured on recombinant human Glutathione S-transferase Mu 2; method in brief: as §1
T2 sequence (P28161 whole entry): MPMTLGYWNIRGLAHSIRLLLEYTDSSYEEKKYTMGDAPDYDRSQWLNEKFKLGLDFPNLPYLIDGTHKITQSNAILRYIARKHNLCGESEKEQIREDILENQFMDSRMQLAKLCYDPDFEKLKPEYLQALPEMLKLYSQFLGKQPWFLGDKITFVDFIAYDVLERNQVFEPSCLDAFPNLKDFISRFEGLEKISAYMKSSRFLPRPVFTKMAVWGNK

[4] = molecular target: T3, Glutathione S-transferase A1 (Homo sapiens, UniProt P08263); experiment: Inhibitory activity was measured on recombinant human Glutathione-S-transferase A1 enzyme; method in brief: as §1
T3 sequence (P08263 whole entry): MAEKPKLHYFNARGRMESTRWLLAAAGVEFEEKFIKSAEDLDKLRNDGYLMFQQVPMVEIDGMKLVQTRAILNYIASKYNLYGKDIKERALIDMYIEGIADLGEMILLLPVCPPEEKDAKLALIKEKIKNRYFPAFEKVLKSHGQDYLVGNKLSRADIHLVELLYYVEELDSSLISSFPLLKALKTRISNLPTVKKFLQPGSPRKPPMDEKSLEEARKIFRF

[5] = molecular target: T1, Glutathione S-transferase Mu 1; experiment: Inhibitory activity was measured on recombinant human Glutathione-S-transferase M1a enzyme; method in brief: as §1

Glutathione S-transferase P, sequence (P09211 whole entry): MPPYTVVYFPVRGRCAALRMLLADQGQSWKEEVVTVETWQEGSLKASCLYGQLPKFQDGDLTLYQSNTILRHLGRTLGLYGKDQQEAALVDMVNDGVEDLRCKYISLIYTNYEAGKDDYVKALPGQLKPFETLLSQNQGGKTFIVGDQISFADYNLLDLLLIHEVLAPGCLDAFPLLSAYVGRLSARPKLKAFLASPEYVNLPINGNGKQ

Ki [1] [µM]	Ki [2] [µM]	Ki [3] [µM]	Ki [4] [µM]	Ki [5] [µM]	SMILES
0.42	57.8	184	24.3	–	NC(CCC(=O)NC(CSCc1ccccc1)C(=O)NC(C(=O)O)c1ccccc1)C(=O)O (configuration not stated) (γGlu-Cys(Bn)-[Phg]-OH; configuration not given here)
550	11	42	43	–	CCCCCCSCC(NC(=O)CCC(N)C(=O)O)C(=O)NCCC(=O)O (configuration not stated)
710	22	26	360	–	NC(CCC(=O)NC(CSCc1ccccc1)C(=O)NCCC(=O)O)C(=O)O (configuration not stated)
0.12	–	48.3	14.7	15.1	NC(CCC(=O)NC(CSCc1ccc(Cl)cc1)C(=O)NC(C(=O)O)c1ccccc1)C(=O)O (configuration not stated)
–	2	36	0.84	–	CCCCCCSCC(NC(=O)CCC(N)C(=O)O)C(=O)NCC(=O)O (configuration not stated)
0.85	41	97	5.8	–	CCCCCCSCC(NC(=O)CCC(N)C(=O)O)C(=O)NC(C(=O)O)c1ccccc1 (configuration not stated)
40	2.1	20	43	–	Cc1ccc(CSCC(NC(=O)CCC(N)C(=O)O)C(=O)NCCC(=O)O)cc1 (configuration not stated)
